GPR7 antag: GPR7 receptor antagonists, primary screen, cell-based, fluorescence, single concentration | GPR7-expressing cells, fluorescence antagonist assay | inhibition, % at 4.4 µM | Neuropeptides B/W receptor type 1 (Homo sapiens), P48145 | hit rate 1.1% among 290,000 | AID 1861, 2009; in the data active = inhibition above about 16%, passing the limit was not always enough;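 also: cells stimulated with the agonist NPW; 0% = agonist with vehicle and 100% = vehicle without agonist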
TAAR1 antagonist: human TAAR1 antagonists, primary screen, Fluo-8 calcium fluorescence, CHO RD-HGA16 cells. Trace amine-associated receptor 1 (Homo sapiens), Q96RJ0. antagonist. inhibition, % at 3 µM. hit rate 1.5% among 360,000;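 active = inhibition above a per-plate cutoff, the mean inhibition of test compounds on that plate plus 3 SD, cut at about 49% in these data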;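 also: 0% = DMSO plus EC80 beta-PEA response and 100% = DMSO alone without agonist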
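Material: CHO RD-HGA16 cells bearing hTAAR1; compound dosing: one-point dosing, 3 µM nominal final; schedule: dye loading 75 min at 37 °C, then 30 min room temperature; measured by: calcium fluorescence with Fluo-8; control set: vehicle and agonist controls; replication: n of 1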
TRPN1 ag: zebrafish TRPN1 channel agonists, primary screen, cell-based, HEK293, calcium fluorescence | transient receptor potential cation channel N1 (TRPN1/NompC), Danio rerio | HEK293 zebrafish TRPN1-YFP, Fluo-8 calcium fluorescence; 100% = response to 87 µM carbachol | activation, % at 3 µM | hit rate 0.18% among 220,000 | AID 1424, 2008;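 active = activation above its plate's cutoff, the mean activation of test wells on that plate plus 3 SD, cut at about 19% in these data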;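 also: 0% = DMSO alone and 100% = 87 µM carbachol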
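Material: zebrafish TRPN1-YFP in HEK293 cells. Doses: one dose of 3 µM, 0.3% DMSO. Incubation: dye 1 h 37 °C plus 30 min RT. Measured by: intracellular calcium fluorescence with Fluo-8.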
LANA-H2A inh: blockers of LANA interaction with H2A/H2B – biochemical, FP readout, HTS, primary screen | hit rate 0.6% among 320,000 | AID 2629, 2010 | cell-free LANA-H2A/H2B peptide, fluorescence polarization | Protein LANA1 (Human herpesvirus 8 type P (isolate GK18)), Q9QR71 | inhibition, % (test concentration not listed); in the data active = inhibition mostly above about 10%, no sharp cut-off; inactive = mostly below about 6.7%
TRPML3 ag: human TRPML3 channel agonists, primary screen, cell-based, HEK293 TRPML3-YFP, Fluo-8 calcium fluorescence, 3 µM; 100% = the carbachol control signal; activation, % at 3 µM; hit rate 0.29% among 220,000; AID 1448, 2008;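 active = activation above its plate's cutoff, the mean activation of the plate's test wells plus 3 SD, cut at about 12% in these data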;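 also: 0% = DMSO only wells and 100% = carbachol wells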
Target sequence (Q8TDD5 whole entry, looked up): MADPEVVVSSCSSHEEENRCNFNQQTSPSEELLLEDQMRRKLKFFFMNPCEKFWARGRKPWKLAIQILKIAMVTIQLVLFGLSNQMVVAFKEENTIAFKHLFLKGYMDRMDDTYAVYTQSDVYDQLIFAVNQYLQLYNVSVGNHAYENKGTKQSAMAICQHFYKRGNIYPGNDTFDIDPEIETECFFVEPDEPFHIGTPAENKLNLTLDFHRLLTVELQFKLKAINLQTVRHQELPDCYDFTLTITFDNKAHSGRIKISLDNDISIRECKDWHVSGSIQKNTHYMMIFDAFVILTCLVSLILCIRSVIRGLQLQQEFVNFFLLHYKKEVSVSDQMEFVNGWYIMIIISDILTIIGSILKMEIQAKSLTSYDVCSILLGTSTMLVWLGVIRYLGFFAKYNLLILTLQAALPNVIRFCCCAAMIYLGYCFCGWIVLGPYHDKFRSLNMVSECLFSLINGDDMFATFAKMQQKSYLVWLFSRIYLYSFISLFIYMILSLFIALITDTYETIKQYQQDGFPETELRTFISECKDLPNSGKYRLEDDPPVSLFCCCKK
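system = HEK293 cells stably carrying human TRPML3-YFP | doses = one concentration, 3 µM nominal, 0.3% DMSO | timing = dye loading 1 h 37 °C then 30 min ambient, 125 s read | detection = Fluo-8 calcium dye fluorescence, ex 470-495, em 515-575 nm | benchmarks = high control carbachol 87 µM, low control DMSO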
TAAR1 ag: human TAAR1 agonists, primary screen, Fluo-8 calcium fluorescence, CHO RD-HGA16 cells; activation, % at 3 µM; hit rate 0.99% among 360,000; AID 624467, 2012; vehicle wells 0%, saturating PEA agonist 100%; Trace amine-associated receptor 1 (Homo sapiens), Q96RJ0;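 active = activation above the mean activation of all test compounds in the run plus 3 SD, cut at about 38% in these data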
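Signal – calcium-sensitive Fluo-8 signal, excitation 470-495, emission 515-575 nm · System – RD-HGA16 (CHO) cells co-expressing Gα16 and hTAAR1 · Incubation – 17-24 h seeding, 75 min 37 °C dye, 30 min RT · Compound dosing – 3 µM single concentration · Repeats – no replicates (n 1)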
Active calls of the source: *; . = no result given; + = active, no number. Compounds with a hit are over-represented: about 3.4% of the library has one in this group of screens.

SMILES	GPR7 antag	TAAR1 antagonist	TRPN1 ag	LANA-H2A inh	TRPML3 ag	TAAR1 ag
CCCCNc1ccc(C(F)(F)F)cc1S(=O)(=O)NCCc1ccc(F)cc1	.	49.6*	.	.	.	0.1
O=C(N/N=C/c1ccncc1)c1sc2ccccc2c1Cl	-19.2	6.4	.	2.0	.	0.5
CCCCCCC[C@@H](C/C=C/CCC(=O)N(C)C/C(=C/Cl)C/C(=C\C(=O)N1C[C@H](O)CC1=O)OC)OC	.	49.7*	.	.	.	5.1
CC(C)Oc1ccc(F)cc1-c1cc(C(=O)Nc2ccc(C(C)(C)C)cc2)[nH]n1	.	-21.9	.	.	.	-0.1
OC[C@@H]1CN(Cc2ccco2)C[C@H](n2cnc3c(NCc4ccncc4)ncnc32)O1	.	-4.1	.	.	.	0.9
Cc1cc(NC(=O)Cc2ccsc2)ccc1Br	6.0	-10.5	.	-2.1	.	0.3
Cc1ccc(S(=O)(=O)/N=c2\ccc(Cl)cn2C(F)F)cc1	-9.5	-19.4	-0.7	17.3*	1.3	-0.3
O=C(/C=C/c1cn(-c2ccccc2)nc1-c1ccc2c(c1)OCCO2)NCCO	-4.2	-4.5	1.4	5.3	0.8	-0.3
CC(=O)N1C[C@@H](CO)[C@@H](N(C)C(=O)Nc2cccc3ccccc23)C[C@H]1c1ccccc1	.	1.2	.	.	.	-0.2
COC(=O)c1cc2c(c3c4cc(OC)ccc4n(S(=O)(=O)c4ccc(F)cc4)c13)C(=O)N(C)C2	.	-8.5	.	.	.	-2.7
CC(SCC(=O)Nc1ccc(S(=O)(=O)N2CCCCC2)cc1)C(=O)O (stereo not given)	18.6*	-19.5	0.6	1.4	1.2	-3.5
COC(=O)[C@H](Cc1ccccc1)N1CC=CS1(=O)=O	.	-9.5	.	.	.	0.8
O=C(Cc1ccccc1[N+](=O)[O-])NCCCN1CCOCC1	-2.4	-17.1	1.4	+	0.8	0.2
CC1([N+](=O)[O-])COC2(CCCCC2)OC1	.	5.9	.	.	.	2.0
COc1ccccc1N1CCN(C(=O)C2CCN(C(=O)c3cccc(Cl)c3)CC2)CC1	-11.0	-2.3	.	7.1	.	-2.4
O=C(CCn1c(=S)oc2ccccc21)NC1CCCCC1	-11.8	-16.4	1.5	-1.6	-0.3	0.2
CC(=O)N1CCC(N2CCN(Cc3ccc(C)cc3)C(CCO)C2)CC1 (stereo not given)	3.3	-4.8	1.5	76.9*	2.0	0.2
CCN(CC(=O)Nc1ccccc1C(F)(F)F)C(=O)CN1C(=O)NC2(CCCCC2)C1=O	.	-24.2	.	-2.2	.	0.9
Cc1ccc(S(=O)(=O)/N=C(\N)Nc2nc(C)c3ccc(C)cc3n2)cc1	11.4	0.0	-0.5	2.4	-1.2	-1.1
CCOC(=O)C1CCCN(CC(O)COc2ccc(OC)cc2C(C)(C)C)C1 (stereo not given)	-1.4	48.3	0.7	-0.3	0.2	39.3*
C=CCn1c2ccccc2c2nnc(SCN3C(=O)c4ccccc4C3=O)nc21	-12.5	50.7*	-2.2	-0.8	0.2	16.1
Nc1ccc(-c2nc3ccc([N+](=O)[O-])cc3[nH]2)cc1	20.1*	3.0	1.4	0.6	0.4	0.8
COc1cccc(OC)c1C(=O)Nc1ccc(Br)c(C(=O)c2ccccc2)c1	-12.9	52.9*	.	-0.9	.	-0.9
COC(=O)Cc1nnn2c1[C@@H](C)[C@@H](c1ccccc1Br)OC[C@H](C)C2	.	-16.6	.	.	.	0.0
COCC(C)NC(=O)c1cc(-c2ccccc2OC)on1 (stereo not given)	-5.8	9.2	-0.8	21.3*	-0.5	5.0
SMILES	GPR7 antag	TAAR1 antagonist	TRPN1 ag	LANA-H2A inh	TRPML3 ag	TAAR1 ag
O=C(Nc1nccs1)C1CCCN(S(=O)(=O)c2cccc3cccnc23)C1 (stereo not given)	-15.7	49.8*	0.9	1.2	0.0	10.7
O=C(C(=O)N1CCN(S(=O)(=O)c2cccc3ccccc23)CC1)c1cccc(C(F)(F)F)c1	.	8.1	.	.	.	2.6
COc1cc(NC(=O)c2ccccc2)c(OC)cc1NC(C)=O	-14.6	-0.7	-0.1	-7.0	1.1	0.9
O=C(O)/C=C/c1cn(-c2ccccc2)nc1-c1ccccc1	2.9	-8.8	.	-4.9	.	0.1
COc1ccc(-c2cc(C(=O)Nc3cc(C)on3)c3ccccc3n2)c(OC)c1	6.5	-3.2	.	2.4	.	5.4
CCOC(CCNC(=O)c1cc(-c2cccs2)nc2ccccc12)OCC	-13.2	48.6*	.	1.9	.	19.3
CC(C)CCOC(=O)C[N+](C)(C)CCOC1CC2CCC1(C)C2(C)C (stereo not given)	18.5*	-5.1	-0.8	-2.4	0.8	-1.0
Cc1ccc(C(=O)OCC(=O)NC(=O)NCc2ccccc2)cc1C	.	50.1*	.	-2.6	.	30.4
COc1ccc2c(c1)c1ncn(CCN3CCCC3)c(=O)c1n2C	-6.1	-0.9	-0.1	1.7	0.2	1.8
C[C@H]1COc2cccc(N3CCCC3)c2S(=O)(=O)N1	.	-23.1	.	.	.	4.3
COCCC1CCCCN1C(=O)c1cccc(OC2CCN(S(C)(=O)=O)CC2)c1 (stereo not given)	-3.8	1.5	.	16.9*	.	0.3
CC(=O)c1ccc(N2C(=NC(=O)CCC3CCCC3)SC3CS(=O)(=O)CC32)cc1 (stereo not given)	0.0	0.5	.	-0.5	.	-0.4
Cc1ccccc1NC(=O)C1CCN(S(=O)(=O)c2ccc3c(c2)NC(=O)C(C)S3)CC1 (stereo not given)	-5.0	0.5	.	-0.4	.	1.9
CNCCCOc1ccc(C(C)(C)c2ccccc2)cc1	8.5	.	1.8	.	1.4	.
O=[N+]([O-])c1ccccc1S(=O)(=O)N(CC1CO1)c1ccccc1 (stereo not given)	13.9	-5.9	.	13.5*	.	-1.9
CCN(CC)S(=O)(=O)c1ccc(NC(=O)CSc2nnc(-c3cccc(OC)c3)n2C)cc1	-0.2	-1.1	1.2	3.5	0.5	4.5
COc1ccc(C(=O)N/N=C/c2sc3ccccc3c2O)cc1	-0.7	.	3.8	+	1.0	.
Cc1ccc(C(C2=C(O)CC(C)(C)CC2=O)C2C(=O)CC(C)(C)CC2=O)s1 (stereo not given)	-12.5	-11.2	1.5	5.0	0.0	34.9
Cc1nc2ccc(NC(=O)c3ccc(Cl)c(S(=O)(=O)N(C)c4ccccc4)c3)cc2s1	0.9	51.3*	0.8	-4.8	0.7	13.2
CC(Oc1cccc(Cl)c1)C(=O)Nc1ccc(S(=O)(=O)N(C)C2CCN(C)CC2)cc1 (stereo not given)	.	10.9	.	0.5	.	42.3*
O=C(COc1ccc(Cl)cc1)Nc1nc(-c2ccncc2)cs1	-9.4	26.5	.	-0.1	.	11.9
